Experimental data from the EternaBench riboswitch data.

Tested on: MS2 coat protein
Assay: apparent Kd, MS2 coat protein; higher = weaker binding; RNA-MaP array; FMN 200 µM where present
Method in brief: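 Stalled E. coli RNA polymerase produced the designs on Illumina sequencing-chip clusters. SNAP-549-labelled MS2 coat protein was added from 0.7 or 1.5 nM, doubling to 3 µM, without and then with constant ligand, in 100 mM Tris-HCl pH 7.5, 80 mM KCl, 4 mM MgCl2, BSA, DTT, yeast tRNA and Tween-20. The apparent Kd is the median of filtered per-cluster fits of green signal normalised to red-channel RNA signal and control-cluster median Fmax.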

[1] = designed as: ON switch for flavin mononucleotide, no ligand
[2] = ligand present: flavin mononucleotide, designed as: ON switch for flavin mononucleotide
[3] = designed as: OFF switch for flavin mononucleotide, no ligand
[4] = ligand present: flavin mononucleotide, designed as: OFF switch for flavin mononucleotide

Sequence | apparent Kd [1] [nM] | apparent Kd [2] [nM] | apparent Kd [3] [nM] | apparent Kd [4] [nM]
GCACAUGGCAUAGGAUAUAGAUCGAUUGUUUAAAUAGGUAGUUGGACUUAACUAGAAGGAUGAAACAUGAGGAUCACCCAUGUA | 394 | 68 | – | –
GGGUACAUCGGAGGAUAUCAUGUAAAUACAUGAGGAUCACCCAUGUCGAUAGAGACAUCGGAGAUUGAGAAGGCCGAUGUACCG | 41.7 | 300 | – | –
UGUUGUAUUACAGGAUAUCUAUUGUUGUUAUUUAGAGAAGGGUAUUCACAUGAGGAUCACCCAUGUAUAUACGAGGAAGUUGUG | 56 | 56.6 | – | –
GUAGCAUACAGAGGAUAUCUUUACCGGAAACGGACAUGAGGAUCACCCAUGUGGCGAAAGCCUAGGGAGAAGGCUGAAUGCUAC | 11.6 | 12.3 | – | –
ACAAGAUCAGGAUAUACAUGAGGAUCACCCAUGUAUAUCAAAAAGGGACUUUCUUAAUGUAGAAGGGAUCAUGU | – | – | 14 | 12.7
GGUUUUUCUGAGGAUAUUGCAUCACCCGAUUUAUAAGAAGGCAGAACAUGAGGAUCACCCAUGUGGGUUUCUAG | – | – | 19.4 | 24.8
GAUGGCUUAGGAUAUCAAAGUUACCACAUGAGGAUCACCCAUGUAUGGGAGAUGGAUAAAUGAGAAGGAGGGUGUU | – | – | 174 | 133
ACCAUAAACAUAGGAUAUAGAAUAAGAACUACUUACAUGAGGAUCACCCAUGUUAUAUUUGGGUACUAGAAGGAUGAGUGUUAA | 387 | 259 | – | –
CACUUCCCGUCAGGAUAUCGCCGUAGGUCCUCGGGUCUCGCCGUCAUACAUGAGGAUCACCCAUGUGAGAAGGGACGGGUUUCA | – | – | 16.4 | 107
GCAAGAAUAGGAUAUACACCAUGUCAGCUUCUAUACAACGCACAUGAGGAUCACCCAUGUAGAAGGGUUCUCUC | – | – | 553 | 504
GAGUGACAUGAGGAUCACCCAUGUGAGGAUAUCGGACGGACCUAGUUAACAUCCGCCGCGAGAAGGCACAUCGG | – | – | 156 | 27
AAGAAGUGAGGAUAUGCUGCUCGUCACUUGCGUGAUGAGUAGCAGAAGGCACAUGAGGAUCACCCAUGUGAAGA | – | – | 25.1 | 42.2
CUGGUGUGAGGAUAUCAGGACACGUACGCGGGCAUGUCAAAUGAGAAGGCACAUGAGGAUCACCCAUGUGGGAC | – | – | 29.7 | 41.6
GUAUACGAUGAGGAUAUAUGAUAUCAAAGCAUCAUAGAAGGCAUCACAUGAGGAUCACCCAUGUGAUCUUCUUU | – | – | 18.1 | 65.2
AAGAAACAUGAGGAUCACCCAUGUCAGGAUAUGCAAGACUGACGAAAGUCAGUCAAAAGCAGAAGGGACUAGAA | – | – | 57.2 | 76.6
GUAAAUCAUGUAGGAUAUGCAUGGCGAAGCUACGCAGAAGGACAUGAGGAUCACCCAUGUUAUAGCUACCCAGUUCGGUGGCAA | – | – | 102 | 220
GUAGAGUAGUGAGGAUAUACGAGUUCGAUAGAACGGCGAUCCAAUAAUACAUGAGGAUCACCCAUGUAGAAGGCACUUCUCUAC | – | – | 9.33 | 112
UAUCUAUUUAUGGGAUUAGAAUAUGAGGAUAUCAUUUAUUUAUACAUGAGGAUCACCCAUGUUUCUGAGAAGGCAUAUUUAAUA | 20.3 | 6.73 | – | –

Sequence | apparent Kd [1] [nM] | apparent Kd [2] [nM] | apparent Kd [3] [nM] | apparent Kd [4] [nM]
CGCUAUGAUGGGUUUAAUGGAGCAUAGGAUAUGCUUGUACAUGAGGAUCACCCAUGUUAUAUUGUGCAGAAGGGUGCAUUUGCG | 433 | 157 | – | –
AUGCUAGUGUGAGGAUAUCAACAUGAGGAUCACCCAUGUUGGAAGUACACGACAUGCGGUACAUCUGAGAAGGUACAUUAGCAU | – | – | 29.1 | 52
UGUUCUAUGUAGAAGGCCCAUAUCUGUACUUAGGGAGGAUAUACAUGAGGAUCACCCAUGUGUAGAGCUGGUGGACUGGUCAGC | – | – | 16.5 | 37.2
GCGGAACAUGAGGAUCACCCAUGUAUCCGAAAUAUGGACUCACAGGAUAUCCCGAGUUGCCAGUCGGAGAAGGGUGACUCCAGC | 12.3 | 8.09 | – | –
GUAGCAUAAUCAGGAUAUUCAGCGAAUAGAUAGACAUGAGGAUCACCCAUGUGGCGAAAGCCUAGGGAGAAGGGAUAAUGCUAC | 200 | 35.8 | – | –
AAAAAAAAAAGGCAGGAUAUCCAAAAAAAAACAUGAGGAUCACCCAUGUAAAAAAAAAAAAAGUGGGAGAAGGGCCAAAAAAAAAA | 45.3 | 15.6 | – | –
AUACAUGAGGAUCACCCAUGUCGCAGGUUAAGGCCCAAAUCGAGAAGGGAUUCGGUCAAGCCUAAUCAGGAUAUCGGUGGAGCC | 84.3 | 69.6 | – | –
GAGCGAAAGCUCAAUGUCGAUAGCAGAAGGACAUCCAAUAACAUGAAAACAUGAGGAUCACCCAUGUAGGAUAUGCUAUCGACU | – | – | 5.55 | 6.55
AAGUAUAAGGGCAUUAAACAUGAGGAUCACCCAUGUACAAUAGAGGAUAUGCAUUUUGGUUUAGAGUAGAAGGUUAGAGAAUAU | – | – | 28 | 33.4
UGAAAUAGAGGAUAUACAUGAGGAUCACCCAUGUGAUCCUCCGGAGUAGGCCGUUUAUGUAGAAGGCUGAUGAA | – | – | 48.9 | 48.3
AUGGUACAUGAGGAUCACCCAUGUUAGGAUAUCGCGUGAUCUAAAACUAAGAGACACACGAGAAGGGACGACAU | – | – | 176 | 104
GGUACACAUGAGGAUCACCCAUGUCAGGAUAUCUGGAUACUCUUUAUUUUAGAUAUCCAGAGAAGGGACGUGCC | – | – | 30.8 | 40.9
ACCUUAAAAGUGAGGAUAUCUAGGGCCAAAUGGCCGGAGAAGGCACAUGAGGAUCACCCAUGUAACGCCAUGGA | – | – | 13.7 | 43.7
CUUAGACAUGAGGAUCACCCAUGUGAGGAUAUGAUGCGAAUAAAGAAAGAAGAAAGCAUCAGAAGGCACAUAUG | – | – | 115 | 349
ACAUGAGGAUCACCCAUGUUAUCAGGGACUUCAAUUAUUUGUAGAAGGCUGUUUUCUUGUUAGUCAGAGGAUAUACAAUUAAAU | – | – | 12.7 | 14.2
AACAGUACAGGAUAUACAUGAGGAUCACCCAUGUGAGAAUUAAGUGGCAUACCACAAAGUAGAAGGGUACUGGA | – | – | 29.7 | 202
UGGAGGUCAGGAUAUGCAUGGCGGGACUUGCGUCGUGGCGUGCAGAAGGGACAUGAGGAUCACCCAUGUGGAGU | – | – | 112 | 77.4
CUCAAACAUGAGGAUCACCCAUGUGUUGUCAUGGGAGGAUAUCCCAGUUCGGUGACGUCGGGAGAAGGCCUAUGUC | 113 | 35.2 | – | –
